Experimental data: ChEMBL document CHEMBL3751694, “1-Piperazinylphthalazines as potential VEGFR-2 inhibitors and anticancer agents: Synthesis and in vitro biological evaluation” (Eur J Med Chem, 2016)

Tests used:
Assay type in all cases: functional
SR = assay: Growth inhibition of human SR cells at 10 uM after 48 hrs by SRB method; conditions: read-out: GI
Outline: (§1)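 NCI 56-line primary screen at a single 10^-5 M concentration. Cells grown in RPMI 1640 with 5% FBS and 2 mM L-glutamine, plated at 5000–40,000 cells/well, then preincubated for 24 h. Exposure was 48 h at 37 °C and 5% CO2. Adherent cells were fixed with cold TCA at 10% final, suspension cells at 16%. Staining used 0.4% SRB, read at 515 nm. Results are % growth inhibition relative to control.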

T47D = assay: Growth inhibition of human T47D cells at 10 uM after 48 hrs by SRB method; conditions: read-out: GI
Outline: (§2)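 NCI 56-line screen, single-dose primary assay at 10^-5 M. Cells grown in RPMI 1640 with 5% FBS and 2 mM L-glutamine, plated at 5000–40,000 cells/well and held 24 h at 37 °C, 5% CO2 before drug addition. Compound was given from DMSO stock, exposure 48 h, then TCA fixation and SRB staining with absorbance at 515 nm. % growth is taken relative to time-zero and untreated controls.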

SK-MEL-5 = assay: Growth inhibition of human SK-MEL-5 cells at 10 uM after 48 hrs by SRB method; conditions: SK-MEL-5, 48 h, read-out: GI; outline: as §1
[1] = Growth inhibition of human PC3 cells at 10 uM after 48 hrs by SRB method; conditions: PC-3, 48 h, read-out: GI; outline: as §1
[2] = Growth inhibition of human MOLT4 cells at 10 uM after 48 hrs by SRB method; conditions: MOLT-4, 48 h, read-out: GI; outline: as §1
NCI-H522 = assay: Growth inhibition of human NCI-H522 cells at 10 uM after 48 hrs by SRB method; conditions: NCI-H522, 48 h, read-out: GI; outline: as §1
MDA-MB-468 = assay: Growth inhibition of human MDA-MB-468 cells at 10 uM after 48 hrs by SRB method; conditions: MDA-MB-468, 48 h, read-out: GI; outline: as §1
[3] = Growth inhibition of human UACC62 cells at 10 uM after 48 hrs by SRB method; conditions: UACC-62, 48 h, read-out: GI; outline: as §2
K562 = assay: Growth inhibition of human K562 cells at 10 uM after 48 hrs by SRB method; conditions: K562, 48 h, read-out: GI; outline: as §1
[4] = Growth inhibition of human […] cells at 10 uM after 48 hrs by SRB method; conditions: read-out: GI; outline: as §1
A498 = assay: Growth inhibition of human A498 cells at 10 uM after 48 hrs by SRB method; conditions: A498, 48 h, read-out: GI; outline: as §1
CCRF-CEM = assay: Growth inhibition of human CCRF-CEM cells at 10 uM after 48 hrs by SRB method; conditions: read-out: GI; outline: as §1
A549 = assay: Growth inhibition of human A549 cells at 10 uM after 48 hrs by SRB method; conditions: A549, 48 h, read-out: GI; outline: as §1
MCF7 = assay: Growth inhibition of human MCF7 cells at 10 uM after 48 hrs by SRB method; conditions: MCF7, 48 h, read-out: GI; outline: as §1
[5] = Growth inhibition of human UO31 cells at 10 uM after 48 hrs by SRB method; conditions: UO-31, 48 h, read-out: GI; outline: as §2
[6] = Growth inhibition of human UACC257 cells at 10 uM after 48 hrs by SRB method; conditions: UACC-257, 48 h, read-out: GI; outline: as §2
[7] = Growth inhibition of human HOP92 cells at 10 uM after 48 hrs by SRB method; conditions: HOP-92, 48 h, read-out: GI; outline: as §1
[8] = Growth inhibition of human Caki1 cells at 10 uM after 48 hrs by SRB method; conditions: CAKI-1, 48 h, read-out: GI; outline: as §1
[9] = Growth inhibition of human HL-60(TB) cells at 10 uM after 48 hrs by SRB method; conditions: HL-60, 48 h, read-out: GI
Outline: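 NCI single-dose primary screen at 10^-5 M, 48 h exposure. Cells grown in RPMI 1640 with 5% FBS and 2 mM L-glutamine. Suspension cells fixed in situ with TCA (final 16%), stained with SRB, absorbance read at 515 nm. Percent growth inhibition calculated against time-zero and untreated control plates.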

[10] = Growth inhibition of human COLO205 cells at 10 uM after 48 hrs by SRB method; conditions: COLO 205, 48 h, read-out: GI; outline: as §1
[11] = Growth inhibition of human IGROV1 cells at 10 uM after 48 hrs by SRB method; conditions: IGROV-1, 48 h, read-out: GI; outline: as §1
[12] = Growth inhibition of human BT549 cells at 10 uM after 48 hrs by SRB method; conditions: BT-549, 48 h, read-out: GI; outline: as §1
MDA-MB-231 = assay: Growth inhibition of human MDA-MB-231 cells at 10 uM after 48 hrs by SRB method; conditions: MDA-MB-231, 48 h, read-out: GI; outline: as §1
HT-29 = assay: Growth inhibition of human HT-29 cells at 10 uM after 48 hrs by SRB method; conditions: HT-29, 48 h, read-out: GI; outline: as §1
[13] = Growth inhibition of human OVCAR3 cells at 10 uM after 48 hrs by SRB method; conditions: OVCAR-3, 48 h, read-out: GI; outline: as §1
NCI/ADR-RES = assay: Growth inhibition of human NCI/ADR-RES cells at 10 uM after 48 hrs by SRB method; conditions: read-out: GI; outline: as §1
[14] = Growth inhibition of human HCT116 cells at 10 uM after 48 hrs by SRB method; conditions: HCT-116, 48 h, read-out: GI; outline: as §1
NCI-H226 = assay: Growth inhibition of human NCI-H226 cells at 10 uM after 48 hrs by SRB method; conditions: NCI-H226, 48 h, read-out: GI; outline: as §1
[15] = Growth inhibition of human TK10 cells at 10 uM after 48 hrs by SRB method; conditions: TK-10, 48 h, read-out: GI; outline: as §2
SK-MEL-2 = assay: Growth inhibition of human SK-MEL-2 cells at 10 uM after 48 hrs by SRB method; conditions: SK-MEL-2, 48 h, read-out: GI; outline: as §1
[16] = Growth inhibition of human OVCAR8 cells at 10 uM after 48 hrs by SRB method; conditions: OVCAR-8, 48 h, read-out: GI; outline: as §1

SMILES | inhibition of growth at 10 µM (SR) [%] | inhibition of growth at 10 µM (T47D) [%] | inhibition of growth at 10 µM (SK-MEL-5) [%] | inhibition of growth at 10 µM [1] [%] | inhibition of growth at 10 µM [2] [%] | inhibition of growth at 10 µM (NCI-H522) [%] | inhibition of growth at 10 µM (MDA-MB-468) [%] | inhibition of growth at 10 µM (K562) [%] | inhibition of growth at 10 µM [4] [%] | inhibition of growth at 10 µM (A498) [%] | inhibition of growth at 10 µM [5] [%] | inhibition of growth at 10 µM [7] [%] | inhibition of growth at 10 µM [9] [%] | also measured
O=C(CN1CCN(c2nnc(-c3ccccc3)c3ccccc23)CC1)Nc1cccc(C(F)(F)F)c1 | 55 | 59 | 41 | 40 | 52 | 53 | 60 | 38 | 46 | 32 |  |  |  | inhibition of growth at 10 µM [3]: 41%; inhibition of growth at 10 µM (CCRF-CEM): 31%; inhibition of growth at 10 µM (A549): 34%; inhibition of growth at 10 µM (MCF7): 41%
N#Cc1ccc(NC(=O)CN2CCN(c3nnc(-c4ccccc4)c4ccccc34)CC2)cc1 | 36 | 64 | 47 |  | 43 | 37 | 50 | 34 | 39 | 44 | 49 | 40 | 30 | inhibition of growth at 10 µM [6]: 30%; inhibition of growth at 10 µM [3]: 32%; inhibition of growth at 10 µM [8]: 34%; inhibition of growth at 10 µM [10]: 32%; inhibition of growth at 10 µM (MCF7): 30%
COc1ccc(C(=O)CN2CCN(c3nnc(-c4ccccc4)c4ccccc34)CC2)cc1 |  | 36 |  |  |  | 35 |  | 30 | 32 |  | 35 |  |  | 
O=C(CN1CCN(c2nnc(-c3ccccc3)c3ccccc23)CC1)Nc1ccccc1Cl | 36 | 58 |  | 45 | 31 | 42 | 43 | 33 | 48 |  | 37 | 31 | 40 | inhibition of growth at 10 µM [6]: 30%; inhibition of growth at 10 µM [11]: 46%
O=C(CN1CCN(c2nnc(-c3ccccc3)c3ccccc23)CC1)c1ccc(Cl)cc1 |  | 41 |  |  | 30 | 57 | 38 | 33 |  |  |  |  |  | 
CC(=O)c1sc(NC(=O)CN2CCN(c3nnc(-c4ccccc4)c4ccccc34)CC2)nc1C | 49 | 81 | 33 | 53 | 52 | 41 | 49 |  | 45 | 45 | 43 | 70 |  | inhibition of growth at 10 µM [12]: 34%; inhibition of growth at 10 µM (MDA-MB-231): 41%; inhibition of growth at 10 µM [11]: 40%; inhibition of growth at 10 µM [10]: 30%; inhibition of growth at 10 µM (HT-29): 31%
O=C(CN1CCN(c2nnc(-c3ccccc3)c3ccccc23)CC1)Nc1nccs1 | 31 | 64 | 36 | 38 | 39 | 41 | 59 | 36 | 51 |  | 40 | 35 | 38 | inhibition of growth at 10 µM [3]: 37%; inhibition of growth at 10 µM [13]: 38%; inhibition of growth at 10 µM (NCI/ADR-RES): 32%; inhibition of growth at 10 µM (CCRF-CEM): 30%
COc1ccc(-c2csc(NC(=O)CN3CCN(c4nnc(-c5ccccc5)c5ccccc45)CC3)n2)cc1 | 44 | 82 | 46 | 47 | 62 | 34 | 58 | 48 | 50 | 43 | 48 |  | 40 | inhibition of growth at 10 µM (MDA-MB-231): 42%; inhibition of growth at 10 µM [14]: 32%; inhibition of growth at 10 µM (NCI-H226): 36%; inhibition of growth at 10 µM [8]: 33%; inhibition of growth at 10 µM [15]: 32%; inhibition of growth at 10 µM (CCRF-CEM): 34%; inhibition of growth at 10 µM [10]: 40%; inhibition of growth at 10 µM (A549): 34%
O=C(CN1CCN(c2nnc(-c3ccccc3)c3ccccc23)CC1)Nc1ccc(Cl)cc1 | 40 | 57 |  | 32 | 41 | 53 | 53 | 30 | 40 | 36 | 34 |  | 30 | inhibition of growth at 10 µM (SK-MEL-2): 33%
COc1ccc(NC(=O)CN2CCN(c3nnc(-c4ccccc4)c4ccccc34)CC2)cc1 |  | 55 |  |  |  | 30 | 37 |  |  |  |  |  |  | 
O=C(CN1CCN(c2nnc(-c3ccccc3)c3ccccc23)CC1)Nc1c(Cl)cccc1Cl | 40 | 60 | 44 | 34 | 42 | 34 | 43 | 43 | 48 |  | 38 | 47 | 38 | inhibition of growth at 10 µM [16]: 35%; inhibition of growth at 10 µM (NCI-H226): 30%
